In ChEMBL document CHEMBL4680121, “Development of (4-methoxyphenyl)-1H-tetrazol-5-amine regioisomers as a new class of selective antitubercular agents” (Eur J Med Chem, 2020):
pIC50: −log10 of the molar value. Values after ≈ are worked out from the molar mass of the structure shown.

Assays:
[1] = test system: V79; test: Cytotoxicity against Chinese Hamster V79 cells assessed as reduction in cell viability measured after 72 hrs by MTT assay; assay type: cell-based; settings: Cricetulus griseus, V79, 72 h
Procedure, shortened: (§1)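 MTT viability assay on cells grown in DMEM with 10% heat-inactivated FBS, penicillin/streptomycin and 20 mM HEPES at 37 °C/5% CO2. Cells were seeded at 1×10^4 per well and allowed to adhere for 24 h, then the medium was refreshed. Compounds were added at 20–140 μM for 72 h at 37 °C, followed by MTT (0.5 mg/mL in serum-free medium) for 4 h. Untreated cells served as control. IC50 is the concentration giving 50% growth inhibition versus control.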

[2] = test system: HaCaT; test: Cytotoxicity against human HaCaT cells assessed as reduction in cell viability measured after 72 hrs by MTT assay; assay type: cell-based; procedure, shortened: as §1
[3] = test system: Staphylococcus epidermidis; test: Antibacterial activity against Staphylococcus epidermidis ATCC 1457 assessed as bacterial growth inhibition measured after 18 hrs by two-fold serial microdilution method; assay type: functional
Procedure, shortened: (§2)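 Two-fold serial broth microdilution in MH II medium following modified CLSI procedures. Compounds were dissolved in DMSO and diluted in medium to at most 1% solvent, tested from 0.03125 to 512 μg/ml. Final inoculum 10^6 CFU/ml. MIC was taken as the lowest concentration with no visible growth after 18 h at 35 °C.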

[4] = test system: Pseudomonas aeruginosa; test: Antibacterial activity against Pseudomonas aeruginosa PAO1 assessed as bacterial growth inhibition measured after 18 hrs by two-fold serial microdilution method; assay type: functional; procedure, shortened: as §2
[5] = test system: V79; test: Cytotoxicity against Chinese Hamster V79 cells assessed as reduction in cell viability at 100 uM measured after 72 hrs by MTT assay; assay type: cell-based, Cricetulus griseus; settings: v79, 72 h; procedure, shortened: as §1
[6] = test system: Mycobacterium avium; test: Antimycobacterial activity against Mycobacterium avium assessed as inhibition of microbial growth incubated for 1 week by MABA method; assay type: functional; settings: 168 h, time 1 weeks
Procedure, shortened: (§3)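 Microplate Alamar Blue assay in Middlebrook 7H9 broth with 10% OADC. Inoculum from fresh LJ culture was adjusted to McFarland 1 and diluted 1:20. DMSO stocks were two-fold serially diluted to final 0.125–512 µg/ml, with growth and sterile controls. Plates ran 1 week at 37 °C, then Alamar blue was added for 24 h. MIC is the lowest concentration preventing the blue-to-pink change.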

[7] = test system: Proteus vulgaris; test: Antibacterial activity against Proteus vulgaris NCTC 4635 assessed as bacterial growth inhibition measured after 18 hrs by two-fold serial microdilution method; assay type: functional; procedure, shortened: as §2
[8] = test system: Staphylococcus epidermidis; test: Antibacterial activity against Staphylococcus epidermidis ATCC 12228 assessed as bacterial growth inhibition measured after 18 hrs by two-fold serial microdilution method; assay type: functional; procedure, shortened: as §2
[9] = test system: Staphylococcus epidermidis; test: Antibacterial activity against Staphylococcus epidermidis ATCC 35984/RP62A assessed as bacterial growth inhibition measured after 18 hrs by two-fold serial microdilution method; assay type: functional; procedure, shortened: as §2
[10] = test system: Mycobacterium tuberculosis; test: Antitubercular activity against Mycobacterium tuberculosis H37Rv ATCC 25618 assessed as inhibition of microbial growth incubated for 1 week by MABA method; assay type: functional; settings: H37Rv ATCC 25618, 168 h, time 1 weeks; procedure, shortened: as §3
[11] = test system: Mycobacterium kansasii; test: Antibacterial activity against Mycobacterium kansasii assessed as inhibition of microbial growth incubated for 1 week by MABA method; assay type: functional; settings: 168 h, time 1 weeks
Procedure, shortened: (§4)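 Microplate Alamar Blue assay using two-fold serial microdilution in Middlebrook 7H9 broth with 10% OADC, compounds 0.125–512 µg/ml from DMSO stocks. Inoculum came from fresh LJ culture, was adjusted to McFarland 1 and diluted 1:20. Plates were incubated 1 week at 37 °C, Alamar blue was added and plates were re-incubated 24 h. MIC was the lowest concentration preventing the blue-to-pink change. Each plate carried growth and sterile controls.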

[12] = test system: Staphylococcus aureus; test: Antibacterial activity against Staphylococcus aureus NCTC 4163 assessed as bacterial growth inhibition measured after 18 hrs by two-fold serial microdilution method; assay type: functional; procedure, shortened: as §2
[13] = test system: Mycolicibacterium fortuitum; test: Antibacterial activity against Mycobacterium fortuitum assessed as inhibition of microbial growth incubated for 1 week by MABA method; assay type: functional; settings: 168 h, time 1 weeks; procedure, shortened: as §4
[14] = test system: Mycobacterium scrofulaceum; test: Antibacterial activity against Mycobacterium scrofulaceum assessed as inhibition of microbial growth incubated for 1 week by MABA method; assay type: functional; settings: 168 h, time 1 weeks; procedure, shortened: as §4
[15] = test system: HaCaT; test: Cytotoxicity against human HaCaT cells assessed as reduction in cell viability at 100 uM measured after 72 hrs by MTT assay; assay type: cell-based; procedure, shortened: as §1
[16] = test system: Escherichia coli; test: Antibacterial activity against Escherichia coli ATCC 25922 assessed as bacterial growth inhibition measured after 18 hrs by two-fold serial microdilution method; assay type: functional; procedure, shortened: as §2
[17] = test system: Mycobacterium xenopi; test: Antibacterial activity against Mycobacterium xenopi assessed as inhibition of microbial growth incubated for 1 week by MABA method; assay type: functional; settings: 168 h, time 1 weeks; procedure, shortened: as §4
[18] = test system: Mycobacterium intracellulare; test: Antimycobacterial activity against Mycobacterium intracellulare assessed as inhibition of microbial growth incubated for 1 week by MABA method; assay type: functional; settings: 168 h, time 1 weeks; procedure, shortened: as §4
[19] = test system: Klebsiella pneumoniae; test: Antibacterial activity against Klebsiella pneumoniae ATCC 10031 assessed as bacterial growth inhibition measured after 18 hrs by two-fold serial microdilution method; assay type: functional; procedure, shortened: as §2
[20] = test system: Mycobacterium tuberculosis; test: Antitubercular activity against Mycobacterium tuberculosis Spec.192 assessed as inhibition of microbial growth incubated for 1 week by MABA method; assay type: functional; settings: Mycobacterium tuberculosis, 192, 168 h; time 1 weeks; procedure, shortened: as §3
[21] = test system: Pseudomonas aeruginosa; test: Antibacterial activity against Pseudomonas aeruginosa NCTC 6749 assessed as bacterial growth inhibition measured after 18 hrs by two-fold serial microdilution method; assay type: functional; procedure, shortened: as §2
[22] = test system: Staphylococcus aureus; test: Antibacterial activity against Staphylococcus aureus ATCC 6538 assessed as bacterial growth inhibition measured after 18 hrs by two-fold serial microdilution method; assay type: functional; procedure, shortened: as §2

SMILES	pIC50 [1]	pIC50 [2]	MIC [3] [µg/mL]	MIC [4] [µg/mL]	Activity [5]	MIC [6] [µg/mL]	MIC [7] [µg/mL]	MIC [8] [µg/mL]	MIC [9] [µg/mL]	MIC [10] [µg/mL]	MIC [11] [µg/mL]	MIC [12] [µg/mL]	MIC [13] [µg/mL]	MIC [14] [µg/mL]	Activity [15]	MIC [16] [µg/mL]	MIC [17] [µg/mL]	MIC [18] [µg/mL]	MIC [19] [µg/mL]	MIC [20] [µg/mL]	also measured
COc1cccc2c1C(=O)c1c(O)c3c(c(O)c1C2=O)C[C@@](O)(C(=O)CO)C[C@@H]3O[C@H]1C[C@H](N)[C@H](O)[C@H](C)O1 [DOXORUBICIN]	5.66	6.64	–	–	–	–	–	–	–	–	–	–	–	–	–	–	–	–	–	–	–
COc1ccc(-n2nnnc2Nc2ccc(F)cc2)cc1	3.63	3.81	128 (≈ 449 µM)	> 256	Non-Toxic	256	128 (≈ 449 µM)	64 (≈ 224 µM)	128 (≈ 449 µM)	32	512	128 (≈ 449 µM)	512	32	Non-Toxic	> 256	> 512	16	> 256	32	MIC [21]: 128 µg/mL (≈ 449 µM); MIC [22]: 128 µg/mL (≈ 449 µM)
O=C(O)c1cn(C2CC2)c2cc(N3CCNCC3)c(F)cc2c1=O [CIPROFLOXACIN]	–	–	0.125 (≈ 0.377 µM)	–	–	–	< 0.0625	0.125 (≈ 0.377 µM)	0.0625 (≈ 0.189 µM)	–	–	–	–	–	–	< 0.0625	–	–	< 0.0625	–	–
COc1ccc(Nc2nnnn2-c2ccccc2Cl)cc1	3.99	4.00	128 (≈ 424 µM)	256 (≈ 848 µM)	Non-Toxic	512	256 (≈ 848 µM)	64 (≈ 212 µM)	64 (≈ 212 µM)	8	256	64 (≈ 212 µM)	128	32	Non-Toxic	256 (≈ 848 µM)	512	128	256 (≈ 848 µM)	8	MIC [21]: 256 µg/mL (≈ 848 µM); MIC [22]: 64 µg/mL (≈ 212 µM)
COc1ccc(-n2nnnc2Nc2ccc(Cl)cc2)cc1	3.61	3.84	128 (≈ 424 µM)	> 256	Non-Toxic	> 512	128 (≈ 424 µM)	64 (≈ 212 µM)	128 (≈ 424 µM)	16	> 512	128 (≈ 424 µM)	> 512	> 512	Non-Toxic	> 256	512	32	> 256	16	MIC [21]: > 256 µg/mL; MIC [22]: 128 µg/mL (≈ 424 µM)
COc1ccc(-n2nnnc2Nc2cccc(Cl)c2)cc1	3.62	3.85	> 256	> 256	Non-Toxic	256	> 256	> 256	> 256	32	512	> 256	256	512	Non-Toxic	> 256	> 512	128	> 256	32	MIC [21]: > 256 µg/mL; MIC [22]: > 256 µg/mL
